Measurements pooled from the literature.
Protocols differ between the studies behind these lines.
Matrix: plasma

SMILES	test system	conditions	quantity	value
Cc1nc2ccc(F)cc2n1-c1nc(N)c(F)c(Nc2ccc(C(F)(F)F)cc2)n1	cynomolgus monkey	oral, 2 mg/kg	bioavailability	66%
C=CC(=O)N1CC2CC(n3nc(-c4ccc(C(=O)Nc5ccccn5)cc4)c4c(N)ncnc43)CC2C1 (stereo not drawn)	SCID mouse	oral, 5 mg/kg	Tmax	60 min
CN1CCC(c2ccccc2CC(C)(C)Nc2nc(N3CCOCC3)nc(-n3c(C(F)F)nc4ccccc43)n2)CC1	cynomolgus monkey	intravenous, 2 mg/kg, single dose	Vd	8 L/kg
CN1CCC[C@H](CN2c3ccccc3Sc3ccccc32)C1.Cl	mouse	intraperitoneal, 32 mg/kg, single dose	Tmax	60 min
CC(C)(O)c1cn(-c2ccc(-c3cc(F)c(CO)c(S(C)(=O)=O)c3)cc2)c(C(C)(C)c2cccc(F)c2Cl)n1	male cynomolgus monkey	intravenous, 1 mg/kg, single dose	Vd	3.2 L/kg
CCc1ccc(Cc2cc([C@@H]3O[C@H](CO)[C@@H](O)[C@H](O)[C@H]3O)cc3c2CCC3)cc1	male C57BL/6 mouse	oral, 0.3 mg/kg	Tmax	30 min
CC(C)(O)c1cn(-c2ccc(-c3cc(F)c(CO)c(S(C)(=O)=O)c3)cc2F)c(C(C)(C)c2c(Cl)cccc2Cl)n1	male cynomolgus monkey	oral, 3 mg/kg, single dose	bioavailability	42%
CCc1nc2c(C)cc(N3CCN(CC(=O)N4CC(O)C4)CC3)cn2c1N(C)c1nc(-c2ccc(F)cc2)c(C#N)s1	human	oral, 1500 mg, single dose, fed, healthy volunteers	Cmax	19000 ng/mL
CO[C@H]1CC[C@H](N2C(=O)CNc3ncc(-c4ccc(C(C)(C)O)nc4)nc32)CC1	human	oral, 15 mg, multiple doses, patients	Cmax	92 ng/mL
COc1cc(C(=O)NC2CCN(C)CC2)c(F)cc1Nc1ncc(C(F)(F)F)c(Oc2cccc3c2C(=O)N(C)C3)n1	human	oral, 200 mg, multiple doses, once daily, steady state, patients	Cmax	2580 nM
CC(C)(O)c1cn(-c2ccc(-c3cccc(S(C)(=O)=O)c3)cc2)c(C(C)(C)c2ccccc2Cl)n1	male cynomolgus monkey	intravenous, 1 mg/kg, single dose	Vd	1.3 L/kg
CC(C)(C)c1ccc(O)c(CN(Cc2cc(C(C)(C)C)ccc2O)C2CCC(NC(N)=O)CC2)c1 (stereo not drawn)	male C57BL/6 mouse	intraperitoneal, 10 mg/kg, single dose	Tmax	15 min
